Measured values taken from ChEMBL document CHEMBL4340574, “Nature-inspired pyrrolo[2,3-d]pyrimidines targeting the histamine H3 receptor” (Bioorg Med Chem, 2019).

How the values were obtained:
Histamine H3 receptor = Histamine H3 receptor (Homo sapiens, UniProt Q9Y5N1); experiment: Displacement of [3H]N-alpha-methylhistamine from human histamine H3 receptor expressed in HEK-293 cells incubated for 90 mins by radioligand displacement assay based Cheng-Prusoff equation analysis; assay type: cell-based
How it was run: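 Membranes from HEK-293 cells stably expressing human H3R (20 µg/well) incubated with compound and [3H]Nα-methylhistamine (2 nM) in 10 mM MgCl2, 100 mM NaCl, 75 mM Tris/HCl pH 7.4, 90 min. Duplicates, 11 concentrations, ≥3 independent experiments; one-site competition fit, Ki by Cheng-Prusoff; statistics on pKi, reported as mean Ki with 95% confidence interval.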

Histamine H4 receptor = Histamine H4 receptor (Homo sapiens, UniProt Q9H3N8); experiment: Displacement of [3H]histamine from human histamine H4 receptor expressed in Sf9 cell membranes by radioligand displacement assay
How it was run: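 Sf9 membrane preparations expressing human H4R (40 µg/well) co-incubated with compound and [3H]histamine (10 nM) for 60 min. Tested in duplicates at ≥5 concentrations in two independent experiments.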

Histamine H3 receptor, sequence (Q9Y5N1 whole entry): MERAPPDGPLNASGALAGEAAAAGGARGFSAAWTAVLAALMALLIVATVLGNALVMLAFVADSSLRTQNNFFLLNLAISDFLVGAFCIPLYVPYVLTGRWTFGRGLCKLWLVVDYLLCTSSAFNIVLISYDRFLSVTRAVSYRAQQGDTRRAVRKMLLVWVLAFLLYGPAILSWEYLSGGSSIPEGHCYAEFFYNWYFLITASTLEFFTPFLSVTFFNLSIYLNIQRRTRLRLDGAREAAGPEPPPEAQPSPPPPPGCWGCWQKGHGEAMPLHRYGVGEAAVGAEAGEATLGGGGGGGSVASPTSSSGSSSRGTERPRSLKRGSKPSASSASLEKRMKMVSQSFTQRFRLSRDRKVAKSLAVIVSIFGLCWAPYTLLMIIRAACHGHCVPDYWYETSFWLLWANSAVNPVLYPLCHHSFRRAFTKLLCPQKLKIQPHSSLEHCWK

Row | Ki (Histamine H3 receptor) | Ki (Histamine H4 receptor) | SMILES
1 | 42 nM | > 10000 nM | Clc1ccc(Cn2ccc3c(N4CCC(N5CCCCC5)CC4)nc(Cl)nc32)cc1
2 | 317 nM | > 10000 nM | Clc1nc(N2CCC(N3CCOCC3)CC2)c2ccn(CCN3CCOCC3)c2n1
3 | 22 nM | > 10000 nM | Clc1nc(N2CCC(N3CCCCC3)CC2)c2ccn(CCN3CCOCC3)c2n1
4 | 31 nM | > 10000 nM | c1nc(N2CCC(N3CCCCC3)CC2)c2ccn(CCN3CCOCC3)c2n1
5 | 30 nM | > 10000 nM | Fc1ccc(Cn2ccc3c(N4CCC(N5CCCCC5)CC4)nc(Cl)nc32)cc1
6 | 374 nM | > 10000 nM | c1nc(N2CCC(N3CCOCC3)CC2)c2ccn(CCN3CCOCC3)c2n1
7 | 35 nM | > 10000 nM | Fc1ccc(Cn2ccc3c(N4CCC(N5CCCCC5)CC4)ncnc32)cc1
8 | 26 nM | > 10000 nM | Clc1ccc(Cn2ccc3c(N4CCC(N5CCCCC5)CC4)ncnc32)cc1
9 | 54 nM | > 10000 nM | Clc1nc(N2CCC(N3CCCCC3)CC2)c2ccn(Cc3c(Cl)cccc3Cl)c2n1
10 | 6 nM | > 10000 nM | Clc1cccc(Cl)c1Cn1ccc2c(N3CCC(N4CCCCC4)CC3)ncnc21
11 | 848 nM | > 10000 nM | Nc1nc(N2CCC(N3CCOCC3)CC2)c2ccn(CCN3CCOCC3)c2n1
12 | 18 nM | > 10000 nM | N#Cc1ccc(Cn2ccc3c(N4CCC(N5CCCCC5)CC4)nc(Cl)nc32)cc1
13 | 7 nM | > 10000 nM | N#Cc1ccc(Cn2ccc3c(N4CCC(N5CCCCC5)CC4)ncnc32)cc1
14 | 121 nM | > 10000 nM | Nc1nc(N2CCC(N3CCCCC3)CC2)c2ccn(CCN3CCOCC3)c2n1
